Data set [1] deals with Plasma. The data set can be described thus: Distribution in plasma in non-iron overloaded Sprague-Dawley rat assessed as decrease in concentration at 300 umol/kg, sc after 4 hrs. It counts as ADME, organism-based. The note with it: in vivo. Set-up: scale not given: the % may be the effect or the level left. The method, boiled down:
(§1)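 Tissue distribution: rats dosed once sc at 300 µmol/kg. Plasma, kidney, liver, heart and pancreas sampled at 0.5, 1, 2 and 4 h. Plasma chelator reported in µM and tissue levels as nmol compound per g wet weight. n = 3 per time point.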

Data set [2] concerns Plasma. Kind of data set: Distribution in plasma in non-iron overloaded Sprague-Dawley rat assessed as decrease in concentration at 300 umol/kg, sc after 2 hrs. The format is ADME, organism-based. Set-up: scale not given: the % may be the effect or the level left. The note with it: in vivo. The gist of the method: as §1
In data set [3] the test system is Liver. Kind of data set: Distribution in liver in non-iron overloaded Sprague-Dawley rat at 300 umol/kg, sc after 1 hr. It counts as ADME, organism-based. The note with it: in vivo. The gist of the method: as §1
Data set [4] relates to Sapajus apella. The data set can be described thus: Iron-clearing efficiency in iron-loaded Cebus apella assessed as excretion in stool at 75 umol/kg, po relative to control. The format is functional. The method, boiled down:
(§2)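 Iron-loaded Cebus apella monkeys given the chelator orally, prepared as for rats except some solubilized in 40% Cremophor RH-40/water. Feces and urine collected at 24 h intervals from 4 d before to 5 d after dosing; iron by flame AAS. Efficiency = (2-day post-drug iron output minus 4-day pre-drug mean) / theoretical 2:1 output, %. Stool/urine split given. Mean ± SEM.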

The test system of data set [5] is Kidney. The data set can be described thus: Distribution in kidney in non-iron overloaded Sprague-Dawley rat at 300 umol/kg, sc after 2 hrs. The format is ADME, organism-based. The settings on record: in vivo. The gist of the method: as §1
Data set [6] can be described thus: Distribution in pancreas per wet weight in non-iron overloaded Sprague-Dawley rat at 300 umol/kg, sc after 2 hrs. The settings on record: in vivo.
Data set [7] concerns Rattus norvegicus. The data set can be described thus: Iron-clearing efficiency in non-iron overloaded Sprague-Dawley rat assessed as excretion in bile at 300 umol/kg, po relative to control. It counts as functional. The method, boiled down:
(§3)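 Male Sprague-Dawley rats (400-450 g), bile-duct cannulated and not iron overloaded, given one oral 300 µmol/kg dose. Given in water, as monosodium salt (1 equiv NaOH) or in 40% Cremophor. Bile collected every 3 h for up to 48 h and urine every 24 h; iron by flame AAS. Efficiency = (treated minus control iron excretion) / theoretical 2:1 output, %; bile/urine split given.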

Data set [8] relates to Kidney. Kind of data set: Distribution in kidney in non-iron overloaded Sprague-Dawley rat at 300 umol/kg, sc after 0.5 hrs. The format is ADME, organism-based. The note with it: in vivo. The method, boiled down:
as §1

Data set [9] concerns Sapajus apella. The data set can be described thus: Iron-clearing efficiency in iron-loaded Cebus apella at 75 umol/kg, po relative to control. The format is functional. The gist of the method: as §2
Data set [10] in a line: Partition coefficient, log P in TRIS buffer at pH 7.4. It counts as physicochemical. The method, boiled down:
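Shake-flask direct method in TRIS buffer, pH 7.4. Reported as log of the fraction in the octanol layer (log Papp).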

The test system of data set [11] is Rattus norvegicus. Kind of data set: Iron clearance in non-iron overloaded Sprague-Dawley rat at 300 umol/kg, po at 3 hrs. The format is functional. The method, boiled down:
(§4)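 Male Sprague-Dawley rats (400-450 g) with bile-duct cannulation and no iron overload, given a single oral 300 µmol/kg dose. Bile collected at 3 h intervals for up to 48 h. Iron measured by flame atomic absorption and reported as µg iron per kg body weight at each interval.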

The subject of data set [12] is Rattus norvegicus. Kind of data set: Iron-clearing efficiency in non-iron overloaded Sprague-Dawley rat at 300 umol/kg, po relative to control. It counts as functional. The gist of the method:
as §3

Data set [13] concerns Kidney. The data set can be described thus: Distribution in kidney in non-iron overloaded Sprague-Dawley rat at 300 umol/kg, sc after 4 hrs. The format is ADME, organism-based. The note with it: in vivo. The method, boiled down:
as §1

Data set [14] can be described thus: Ratio of iron clearing efficiency in iron-overloaded Cebus apella to non-iron-overloaded Sprague-Dawley rat. The format is functional. The method, boiled down: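 Performance ratio = mean ICE in iron-overloaded primates divided by mean ICE in non-overloaded rats.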
Data set [15] concerns Rattus norvegicus. The data set can be described thus: Iron-clearing efficiency in non-iron overloaded Sprague-Dawley rat assessed as excretion in urine at 300 umol/kg, po relative to control. It counts as functional. The gist of the method: as §3
The subject of data set [16] is Kidney. Kind of data set: Distribution in kidney in non-iron overloaded Sprague-Dawley rat at 300 umol/kg, sc after 1 hr. The format is ADME, organism-based. The settings on record: in vivo. The gist of the method: as §1
Data set [17] has as its system Plasma. Kind of data set: Distribution in plasma in non-iron overloaded Sprague-Dawley rat assessed as decrease in concentration at 300 umol/kg, sc after 1 hr. The note with it: in vivo. It counts as ADME, organism-based. The arrangement: scale not given: the % may be the effect or the level left. The method, boiled down:
as §1

The test system of data set [18] is Liver. Kind of data set: Distribution in liver in non-iron overloaded Sprague-Dawley rat at 300 umol/kg, sc after 0.5 hrs. The format is ADME, organism-based. The settings on record: in vivo. The method, boiled down:
as §1

A short description of data set [19]: Distribution in plasma in non-iron overloaded Sprague-Dawley rat at 300 umol/kg, sc after 0.5 hrs. The format is ADME, organism-based. The method, boiled down:
as §1

Data set [20] has as its system Sapajus apella. The data set can be described thus: Iron-clearing efficiency in iron-loaded Cebus apella assessed as excretion in urine at 75 umol/kg, po relative to control. The format is functional. The method, boiled down: as §2
In data set [21] the test system is Rattus norvegicus. The data set can be described thus: Iron clearing efficiency in non-iron overloaded Sprague-Dawley rat at 300 umol/kg, po in presence of 250 mg/kg/dose sodium benzoate. The format is functional. The gist of the method:
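Bile-duct-cannulated rats given the chelator orally at 300 µmol/kg. Sodium benzoate in distilled water, 250 mg/kg/dose sc, given 0.5 h before the chelator and then hourly for five more doses. Iron in bile and urine measured by flame AAS. Efficiency = (treated minus control iron excretion) / theoretical output for a 2:1 complex, as percent.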

The test system of data set [22] is Rattus norvegicus. The data set can be described thus: Iron-clearing efficiency in non-iron overloaded Sprague-Dawley rat assessed as excretion in urine after 48 hrs at 300 umol/kg, po relative to control. The format is functional. The method, boiled down:
as §3

Data set [23] relates to Rattus norvegicus. Kind of data set: Iron-clearing efficiency in non-iron overloaded Sprague-Dawley rat assessed as excretion in bile at 300 umol/kg, po after 48 hrs relative to control. It counts as functional. The method, boiled down:
as §3

For data set [24], the system named is Rattus norvegicus. Kind of data set: Iron-clearing efficiency in non-iron overloaded Sprague-Dawley rat at 300 umol/kg, po after 48 hrs relative to control. It counts as functional. The method, boiled down: as §3
Data set [25] relates to Rattus norvegicus. The data set can be described thus: Iron clearance in non-iron overloaded Sprague-Dawley rat at 300 umol/kg, po at 6 hrs. It counts as functional. The method, boiled down: as §4

As a reminder, the logD is the decadic logarithm of the distribution of all forms, ionised or not, between an organic phase and buffer at a given pH. For `COCCOCCOCCOc1ccc(O)c(C2=N[C@@](C)(C(=O)[O-])CS2)c1.[Na+]`, the Activity is 82% with Plasma [1]; 54% with Plasma [2]; 56% with Sapajus apella [4]; 98% in the data set with Rattus norvegicus [7]; 8.1% in the data set on Sapajus apella [9]; 388 µg/kg with Rattus norvegicus [11]. Further, the Activity in the data set with Rattus norvegicus [12] worked out at 8%; with Rattus norvegicus [15] it was 2%; in the data set on Plasma [17] it was 39%; in the data set on Sapajus apella [20], 44%. Further, the Drug uptake in the data set on Liver [3] is 315 nmol/g; in the data set on Kidney [5], 321 nmol/g; in data set [6], 30 nmol/g; with Kidney [8] it was 643 nmol/g; in the data set on Kidney [13], 116 nmol/g; in the data set on Kidney [16], 435 nmol/g. This molecule also registered a Drug uptake in the data set on Liver [18] of 483 nmol/g. In [10], this molecule yielded a logD of -1.27. Further, the Ratio in data set [14] worked out at 1. The same molecule had a concentration at 0.5 h in data set [19] of 324 µM.

As for `COCCOCCOCCOc1ccc(C2=N[C@@](C)(C(=O)O)CS2)c(O)c1`, the Activity was found to be 97% in the data set with Plasma [1]; 92% in the data set on Plasma [2]; 96% with Sapajus apella [4]; 8.8% with Rattus norvegicus [21]; 90% in the data set with Rattus norvegicus [7]; 183 µg/kg in the data set with Rattus norvegicus [11]. The Activity with Rattus norvegicus [15] turned out to be 10%; in the data set with Plasma [17], 28%; in the data set on Sapajus apella [20], 4%. Moreover, the Drug uptake in the data set with Liver [3] amounted to 315 nmol/g; with Kidney [5], 41 nmol/g; in data set [6], 30 nmol/g; in the data set with Kidney [8], 368 nmol/g; in the data set on Kidney [13] it was 34 nmol/g; with Kidney [16], 252 nmol/g. For the same molecule, in the data set on Liver [18], the Drug uptake came out at 339 nmol/g. The concentration at 0.5 h in [19] is 194 µM.

In the case of `COc1ccc(C2=N[C@@](C)(C(=O)[O-])CS2)c(O)c1.[Na+]`, the Activity with Sapajus apella [4] is 91%; in the data set with Rattus norvegicus [7], 98%; in the data set on Rattus norvegicus [15], 2%; in the data set with Sapajus apella [20], 9%.

On to `COc1cccc(C2=N[C@@](C)(C(=O)[O-])CS2)c1O.[Na+]`, for which the Activity in the data set on Sapajus apella [4] turned out to be 91%; in the data set with Rattus norvegicus [22], 1%; with Rattus norvegicus [23], 99%; with Rattus norvegicus [24], 12.4%; with Sapajus apella [20] it was 9%. Further, the Ratio in data set [14] came to 1.8.

For the molecule `C[C@]1(C(=O)[O-])CSC(c2cc(O)ccc2O)=N1.[Na+]`, the Activity in the data set on Sapajus apella [4] was determined as 88%; with Rattus norvegicus [7], 99%; in the data set on Rattus norvegicus [15] it was 1%; with Sapajus apella [20], 12%. In data set [14], the Ratio was found to be 12.6.

For the molecule `C[C@]1(C(=O)[O-])CSC(c2ccc(O)cc2O)=N1.[Na+]` [DEFERITRIN SODIUM], the Activity in the data set with Sapajus apella [4] worked out at 88%; in the data set on Rattus norvegicus [21], 12%; in the data set with Rattus norvegicus [7], 100%; with Rattus norvegicus [11], 68 µg/kg; in the data set with Rattus norvegicus [15] it was 0%; in the data set on Sapajus apella [20], 12%. The results for the Drug uptake in the data set with Kidney [13] and in the data set on Kidney [16] were 27 nmol/g and 179 nmol/g, respectively.

As for `COc1ccc(O)c(C2=N[C@@](C)(C(=O)[O-])CS2)c1.[Na+]`, the Activity in the data set on Sapajus apella [4] came to 94%; in the data set with Rattus norvegicus [7], 95%; with Rattus norvegicus [15], 5%; in the data set on Sapajus apella [20], 6%. Besides, the Ratio in data set [14] worked out at 3.

In the case of `C[C@]1(C(=O)[O-])CSC(c2cccc(O)c2O)=N1.[Na+]`, the Activity in the data set with Sapajus apella [4] is 83%; with Rattus norvegicus [7], 98%; with Rattus norvegicus [12], 4.6%; in the data set with Rattus norvegicus [15], 2%; in the data set with Sapajus apella [20] it was 17%. Further, the Ratio in data set [14] stood at 5.

As to `COCCOCCOCCOc1cccc(C2=N[C@@](C)(C(=O)[O-])CS2)c1O.[Na+]`, the Activity with Plasma [1] is 79%; in the data set with Plasma [2], 61%; in the data set with Sapajus apella [4], 72%; with Rattus norvegicus [22] it was 5%; in the data set on Rattus norvegicus [25], 287 µg/kg; in the data set on Sapajus apella [9], 24.5%. In addition, the Activity was determined as 95% in the data set on Rattus norvegicus [23], 10.6% with Rattus norvegicus [24], 26% in the data set with Plasma [17] and 28% in the data set on Sapajus apella [20]. The Drug uptake was determined as 318 nmol/g in the data set on Liver [3]; 145 nmol/g in the data set with Kidney [5]; 16 nmol/g in [6]; 280 nmol/g with Kidney [8]; 90 nmol/g in the data set on Kidney [13]; 259 nmol/g in the data set on Kidney [16]. The molecule also showed a Drug uptake with Liver [18] of 242 nmol/g. In addition, the logD in data set [10] is -1.22. Moreover, in [14], the Ratio came to 2.3. Besides, in data set [19], the concentration at 0.5 h came out at 62 µM.

For the origin of these results see ChEMBL document CHEMBL1145412, “Impact of the 3,6,9-trioxadecyloxy group on desazadesferrithiocin analogue iron clearance and organ distribution” (J Med Chem, 2007).
